Data: ChEMBL document CHEMBL1955840, “Proteasome inhibitors for cancer therapy” (Bioorg Med Chem, 2012)

What was measured:
[1] = Inhibition of chymotrypsin-like activity of human liver 20S proteasome assessed as release of AMC using Suc-LLVY-AMC fluorogenic substrate after 15 mins preincubation measured every 1.5 mins for 20 mins by fluorescence analysis
Method in brief: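 Proteasome partially purified from postmortem human liver, 6.7 µg/mL final, in 20 mM Tris–Cl pH 7.5, 0.04% SDS, 5% DMSO; activated by 15 min preincubation at 27 °C. Suc-LLVY-AMC added to 100 µM; AMC fluorescence (ex 360/em 460 nm) read every 1.5 min for 20 min at 27 °C. Rates per inhibitor concentration; IC50 by non-linear regression; mean S.D., n = 3–6.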

[2] = biological target: Chymotrypsinogen A (Bos taurus, UniProt P00766); assay: Inhibition of bovine alpha-chymotrypsin
[3] = biological target: Chymotrypsinogen A (Bos taurus) (UniProt P00766); assay: Inhibition of bovine alpha-chymotrypsin at 10 uM
Method in brief: (§1)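 Percent inhibition measured at a single 10 µM concentration; averages of two independent experiments, each run in triplicate.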

[4] = tested on: MCF7; assay: Antitumor activity against human MCF7 cells assessed as cell viability; format: functional, cell-based
Method in brief: (§2)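 Tumor cell viability IC50 values; averages of two independent experiments, each performed in triplicate.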

[5] = tested on: MOLT-4; assay: Ratio of IC50 for chymotrypsin-like activity of 20S proteasome in human MOLT4 cells to IC50 for chymotrypsin-like activity of human liver 20S proteasome in cell-free assay; format: cell-based
Method in brief: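 Cell-permeability index: IC50 against chymotrypsin-like activity in intact Molt-4 cells divided by IC50 against isolated human liver 20S proteasome, both from fluorogenic substrate cleavage assays.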

[6] = tested on: PANC-1; assay: Antitumor activity against human PANC1 cells assessed as cell viability; format: functional, cell-based; method in brief: as §2
[7] = tested on: SK-MEL-5; assay: Antitumor activity against human SK-MEL-5 cells assessed as cell viability; format: functional, cell-based; method in brief: as §2
[8] = Inhibition of chymotrypsin-like activity of 20S proteasome in human MOLT4 cells assessed as release of AFC using MeOSuc-Phe-Leu-Phe-AFC substrate after 15 mins measured every 1.5 mins for 20 mins by fluorescence analysis; format: cell-based; conditions: MOLT-4
Method in brief: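 Molt-4 human T-cell leukemia cells washed, resuspended at 6 × 10⁶ cells/mL in HEPES-buffered saline (pH 7.0) with KCl, NaCl, glucose, MgSO₄ and Na pyruvate. Fluorogenic AFC substrate at 100 µM, 0.6% DMSO final; incubated at 37 °C; AFC fluorescence (ex 420/em 490 nm) read every 1.5 min for 20 min. IC50 reported as mean S.D., n = 3–6.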

[9] = tested on: DU-145; assay: Antitumor activity against human DU145 cells assessed as cell viability; format: functional, cell-based; method in brief: as §2
[10] = biological target: T1, Calpain-1 catalytic subunit (Homo sapiens) (UniProt P07384); assay: Inhibition of human calpain 1 at 10 uM; method in brief: as §1
T1 sequence (whole entry): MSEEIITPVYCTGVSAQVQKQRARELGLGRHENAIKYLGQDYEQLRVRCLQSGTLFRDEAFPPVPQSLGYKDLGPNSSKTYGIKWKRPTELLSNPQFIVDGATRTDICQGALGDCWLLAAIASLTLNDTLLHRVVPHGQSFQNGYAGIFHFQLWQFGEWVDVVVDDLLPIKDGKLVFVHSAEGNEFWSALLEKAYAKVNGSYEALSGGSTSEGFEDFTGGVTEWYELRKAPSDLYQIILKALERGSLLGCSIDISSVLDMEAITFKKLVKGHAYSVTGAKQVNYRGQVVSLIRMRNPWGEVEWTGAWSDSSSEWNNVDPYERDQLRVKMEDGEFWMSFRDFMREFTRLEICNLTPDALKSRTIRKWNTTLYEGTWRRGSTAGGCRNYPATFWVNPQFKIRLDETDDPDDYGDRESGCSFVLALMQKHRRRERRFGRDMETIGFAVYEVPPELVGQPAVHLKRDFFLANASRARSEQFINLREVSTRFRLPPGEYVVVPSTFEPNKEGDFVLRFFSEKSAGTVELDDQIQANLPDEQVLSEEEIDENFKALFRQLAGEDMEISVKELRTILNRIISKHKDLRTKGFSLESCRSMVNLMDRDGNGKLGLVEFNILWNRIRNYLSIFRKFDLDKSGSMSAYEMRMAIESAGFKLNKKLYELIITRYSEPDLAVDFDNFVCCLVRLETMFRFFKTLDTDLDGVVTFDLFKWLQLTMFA

[11] = Inhibition of trypsin-like activity of 20S proteasome at 10 uM; method in brief: as §1
[12] = tested on: Lewis lung carcinoma cell line; assay: Antitumor activity against mouse LLC cells assessed as cell viability; format: functional, cell-based; method in brief: as §2
[13] = Antitumor activity against rat AT2 cells assessed as cell viability; format: functional, cell-based; method in brief: as §2
[14] = tested on: OVCAR-3; assay: Antitumor activity against human OVCAR3 cells assessed as cell viability; format: functional, cell-based; method in brief: as §2

Row | Compound | IC50 [1] [nM] | IC50 [2] [nM] | inhibition [3] [%] | Ratio IC50 [5] | IC50 [8] [nM] | inhibition [10] [%] | inhibition [11] [%] | further results
1 | CC(C)C[C@@H](C=O)NC(=O)[C@H](CCCN/C(N)=N/[N+](=O)[O-])NC(=O)C(CCCCCCCCN1C(=O)c2ccccc2C1=O)C1CCCC1 (stereo not given in full) | 2 |  |  |  |  |  |  | 
2 | CC(C)C[C@@H](C=O)NC(=O)[C@H](CCCN/C(N)=N/[N+](=O)[O-])NC(=O)C(CCCCCCCCC#N)C1CCCC1 (stereo not given in full) | 6 |  |  |  |  |  |  | 
3 | CC(C)C[C@H](NC(=O)[C@H](CCCN/C(N)=N/[N+](=O)[O-])NC(=O)C(CCCCCCCCC#N)C1CCCC1)C(=O)C(=O)NCCNS(=O)(=O)c1ccccc1 (stereo not given in full) | 1 |  |  |  |  |  |  | 
4 | CC(C)C[C@H](NC(=O)[C@H](CCCN/C(N)=N/[N+](=O)[O-])NC(=O)C(CCCCCCCCC#N)C1CCCC1)B1OC(C)(C)C(C)(C)O1 (stereo not given in full) | 6 |  |  |  |  |  |  | 
5 | CC(C)C[C@H](NC(=O)[C@H](CCCN=C(N)N[N+](=O)[O-])NC(=O)C(CCCCCCCCC#N)C1CCCC1)B1O[C@@H]2[C@@H]3C[C@H](C[C@]2(C)O1)C3(C)C (mixture of isomers) |  | > 10000 |  |  |  |  |  | 
6 | CC(C)C[C@H](NC(=O)[C@H](CCCN/C(N)=N/[N+](=O)[O-])NC(=O)C(CCCCCCCCC#N)C1CCCC1)B1O[C@@H]2[C@@H]3C[C@H](C[C@]2(C)O1)C3(C)C (mixture of isomers) | 3.5 |  | 24 | 69 | 240 | 2 | 0 | IC50 [4]: 425 nM; IC50 [6]: 283 nM; IC50 [7]: 85 nM; IC50 [9]: 293 nM; IC50 [12]: 585 nM; IC50 [13]: > 1000 nM; IC50 [14]: 69 nM
7 | CC(C)C[C@H](NC(=O)[C@H](CCCN/C(N)=N/[N+](=O)[O-])NC(=O)C(CCCCCCCCN1C(=O)c2ccccc2C1=O)C1CCCC1)B1O[C@@H]2[C@@H]3C[C@H](C[C@]2(C)O1)C3(C)C (mixture of isomers) | 3.5 | > 10000 | 30 | 20 | 70 | 11 | 20 | IC50 [4]: 292 nM; IC50 [6]: 184 nM; IC50 [7]: 82 nM; IC50 [9]: 167 nM; IC50 [12]: 513 nM; IC50 [13]: > 1000 nM; IC50 [14]: 29 nM
8 | CC(C)C[C@H](NC(=O)[C@H](CCCN/C(N)=N/[N+](=O)[O-])NC(=O)C(CCCCCCCCC#N)C1CCCC1)B(O)O (mixture of isomers) | 8.7 |  | 30 | 840 | 7340 |  | 5 | 
9 | CC(C)C[C@H](NC(=O)[C@H](CCCNC(=N)N[N+](=O)[O-])NC(=O)C(CCCCCCCCC#N)C1CCCC1)B(O)O (mixture of isomers) |  | > 10000 |  |  |  |  |  | 
10 | CC(C)C[C@H](NC(=O)[C@H](CCCN/C(N)=N/[N+](=O)[O-])NC(=O)C(CCCCCCCCN1C(=O)c2ccccc2C1=O)C1CCCC1)B(O)O (mixture of isomers) | 4.1 | > 10000 | 2 | 690 | 2830 | 0 | 24 | 
